Screening data deposited in PubChem by several laboratories.
MrgX1 allo act: human MrgX1 positive allosteric modulation, primary screen. Q96LB2. B-score at 10 µM. MrgX1-HEK293, Fluo-4 calcium flux, FDSS; stronger effect = higher value. 310,000 compounds, 0.63% hits;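 active = plate-corrected calcium response at least 3 library SD above typical, normal starting fluorescence, not activating the receptor alone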;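 note: compound read alongside a low EC10 to EC30 dose of BAM8-22 agonist; peak minus trough fluorescence over baseline measured at the second addition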
Target sequence (Q96LB2 whole entry, looked up): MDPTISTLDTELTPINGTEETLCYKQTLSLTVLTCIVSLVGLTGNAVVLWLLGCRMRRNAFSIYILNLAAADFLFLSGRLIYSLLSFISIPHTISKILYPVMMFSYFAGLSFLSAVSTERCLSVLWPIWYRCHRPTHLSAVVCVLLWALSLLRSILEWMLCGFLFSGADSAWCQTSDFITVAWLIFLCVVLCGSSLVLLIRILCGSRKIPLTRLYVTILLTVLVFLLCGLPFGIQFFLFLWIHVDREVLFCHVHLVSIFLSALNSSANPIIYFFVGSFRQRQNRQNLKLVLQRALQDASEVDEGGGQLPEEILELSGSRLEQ
MrgX1 antag: blocks BAM8-22 activation of human MrgX1 receptor; AID 588676; MRGX1-HEK293 calcium flux, Fluo-4, BAM8-22 antagonism; stronger effect = lower value; B-score at 10 µM; Q96LB2; 310,000 compounds, 1.3% hits;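 active = calcium-response B-score plate-corrected more than 3 library SD below zero, starting fluorescence within 5 deviations, no agonist response on first addition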;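 note: peak minus trough fluorescence over baseline after final BAM8-22 challenge near maximal dose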
RGS4 inh: inhibitors of human RGS4 | P49798 | HEK293 M3R/RGS4 inducible, Fluo-4 calcium flux; stronger effect = higher value; triggered by carbachol at its EC20 | B-score at 10 µM | 310,000 compounds, 0.45% hits;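 active = B-score, a plate-corrected calcium signal, over three deviations above library mean, with baseline fluorescence within five deviations of library mean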;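 note: RGS4 expression induced by doxycycline in cells with stable M3 receptor; B-score is computed from the integrated fluorescence ratio over baseline after carbachol; higher B-score means a larger calcium signal and so more RGS4 inhibition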
Target sequence (P49798 whole entry, looked up): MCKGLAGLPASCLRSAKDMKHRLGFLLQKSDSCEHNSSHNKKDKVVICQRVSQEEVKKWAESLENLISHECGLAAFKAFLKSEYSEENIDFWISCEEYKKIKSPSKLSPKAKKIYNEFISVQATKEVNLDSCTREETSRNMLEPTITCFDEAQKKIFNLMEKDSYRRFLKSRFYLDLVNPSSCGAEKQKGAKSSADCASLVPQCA
Cl transport mod: modulators of human KCC2 chloride dependent transport; KCC2 cells, thallium flux FluoZin-2 fluorescence; B-score of Tl+ flux slope (higher = more flux/activation; lower = inhibition) at 10 µM; 190,000 compounds, 2.2% hits; AID 1456;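 active = thallium flux slope and its plate-corrected score both differing from the plate sample mean at a set confidence after two filtering rounds, in either direction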;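 note: slope of fluorescence scaled to starting intensity during 10 to 20 s after thallium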
MrgX1 agonist: activates human MrgX1 receptor signaling. Q96LB2. MrgX1-HEK293 cells, Fluo-4 calcium fluorescence, agonist mode; stronger effect = higher value. B-score at 10 µM. 310,000 compounds, 0.44% hits;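 active = calcium response B-score plate-corrected fluorescence ratio at least 3 library SD, with starting fluorescence B-score inside 5 SD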
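Test system: Stable human MrgX1 HEK293 cell line | Schedule: Overnight plating before 1 h dye loading | Read-out basis: Baseline-normalised fluorescence change ratio, B-scored | Detection: Kinetic calcium dye fluorescence, Fluo-4 NW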
RGS4 pot: RGS4 potentiation or activation; HEK293 M3R/inducible RGS4, carbachol calcium flux Fluo4; stronger effect = lower value; B-score at 10 µM; 310,000 compounds, 0.92% hits;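 active = B-score of the integrated calcium signal more than 4 SD below the library mean, with starting fluorescence not abnormally high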;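 note: negative B-score means reduced calcium response which marks RGS4 activation or potentiation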
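test system = HEK293 cells with stable M3R and inducible RGS4 | schedule = recording 10 s baseline at 1 Hz, 100 s post-agonist | technique = Fluo4-AM (2 µM) calcium-flux fluorescence, kinetic read | measure = Agonist-evoked peak-minus-minimum fluorescence over baseline, integrated ratio, B score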
KCC2 sec1: confirmation of human KCC2 transport modulators; shares compounds with Cl transport mod; HEK293-KCC2, thallium flux, FluoZin2 fluorescence; stronger effect = higher value; normalised thallium flux (F/F0 slope) at 10 µM; 3,700 compounds, 15% hits;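 active = thallium flux slope above the same plate's solvent-only control mean plus 3 SD; inconclusive = the two replicate wells disagree; inactive = no significant difference from solvent-only control wells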
KCC2 bumet counter: thallium flux persisting under bumetanide in KCC2 cells, counter-screen secondary assay. shares compounds with Cl transport mod. HEK293-KCC2 + bumetanide/ouabain, thallium flux FluoZin2; stronger effect = higher value. normalized thallium flux at 10 µM. 3,700 compounds, 49% hits. AID 1714;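 active = thallium entry rate above the same plate's blocked-transporter control wells by more than 3 SD; inconclusive = the two repeat wells disagree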;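 note: raw slope of fluorescence over initial fluorescence between 10 and 20 s after thallium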
KCC2 sec2: confirmation of human KCC2 transport modulators; AID 1715; 3,700 compounds, 23% hits; shares compounds with Cl transport mod; normalized thallium flux at 10 µM; HEK293-KCC2, thallium flux FluoZin2 fluorescence; actives lie on both sides; F/F0 rise rate, 10–20 s post-thallium;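 active = thallium flux slope more than 3 SD above or below the plate's solvent-only control mean, mostly below; inconclusive = the two repeat wells disagreed; inactive = no significant shift from solvent-only controls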
HEK counter1: parental HEK flux effect, counter-screen. 3,700 compounds, 46% hits. HEK293 parental cells, thallium flux FluoZin2, ouabain; baseline-ratio fluorescence slope, 10–20 s after thallium. thallium flux rate (normalised fluorescence) at 10 µM. shares compounds with Cl transport mod;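 active = thallium flux rate significantly above the same plate's solvent-only control wells, beyond their mean plus 3 SD; inconclusive = the two replicate wells gave conflicting results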
KCC2 retest ouab: KCC2 (human) modulation, ouabain retest | raw Tl+ flux slope (below DMSO = inhibition, above = activation) at 10 µM | AID 1717 | 3,700 compounds, 48% hits | HEK293-KCC2, thallium flux FluoZin2 fluorescence; bidirectional: low = inhibitor, high = activator | shares compounds with Cl transport mod;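 active = thallium flux slope beyond 3 SD from same-plate DMSO control mean in most replicates, usually higher, sometimes lower; inconclusive = repeat tests gave conflicting results; inactive = no significant difference from controls in most replicates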;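 note: slope of initial-normalized fluorescence between seconds 10 and 20 after thallium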
HEK counter2: counter-screen for KCC2 modulators: effect in parental HEK293 cells. shares compounds with Cl transport mod. thallium flux FluoZin-2 fluorescence slope. thallium flux slope at 10 µM. 3,700 compounds, 33% hits. AID 1718;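 active = thallium flux slope above the same plate's solvent-control mean plus 3 SD in both duplicate wells; inconclusive = duplicate wells that disagreed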;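 note: run without ouabain in cells lacking the KCC2 cotransporter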
A number is an active result; 0 = inactive; ? = inconclusive; - = no result shown; ! = not active in a repeat. Only some compounds are listed: those with a hit (about 4.7% of all), similar ones and a draw of the others.

SMILES	MrgX1 allo act	MrgX1 antag	RGS4 inh	Cl transport mod	MrgX1 agonist	RGS4 pot	KCC2 sec1	KCC2 bumet counter	KCC2 sec2	HEK counter1	KCC2 retest ouab	HEK counter2
CN(C(=O)CSc1nc2ccccc2n1CCc1ccccc1)C1CCS(=O)(=O)C1 (configuration not stated)	0	0	0	9.45	0	0	0	0.0149	0	0.0113	?	0.0138
Clc1ccc(-c2nc3cc(CN4CCCCC4)ccc3o2)cc1	0	0	0	-	0	0	-	-	-	-	-	-
O=c1cc(-c2ccccc2)nc2c(-c3ccccc3)c(C(F)(F)F)[nH]n12	0	0	0	3.8	0	0	0	0.014	0	0.011	0	0
CCC(c1nnnn1Cc1ccccc1)N1CCN(c2ccccc2)CC1 (configuration not stated)	0	0	0	-3.9	0	0	0	0	?	0	0.015	0
CCOC(=O)c1c(C)[nH]c(C(=O)N2CCc3cc(OC)c(OC)cc3C2)c1C	0	0	0	-	0	0	-	-	-	-	-	-
CC(C)Oc1ccc2c(=O)c(-c3ccccc3)coc2c1	0	0	0	-3.6!	0	0	0.0032	0	0	?	0.014	0
C=CCn1c(O)c(N=NC(=S)Nc2cccc(C)c2)c2ccccc21	0	0	0	82	0	0	0	0.084	0.057	0.029	0.063	0.023
CC1(C)C2CCC1(CS(=O)(=O)N1CCN(c3ccc(F)cc3)CC1)C(=O)C2 (configuration not stated)	0	0	0	-	0	0	-	-	-	-	-	-
COc1ccccc1N1CCN(C(=O)C(=O)c2c[nH]c3ccccc23)CC1	0	0	0	-	0	0	-	-	-	-	-	-
O=C(Nc1ccccc1C(=O)Nc1ccc(Cl)cc1)c1cccnc1	0	0	0	-	0	0	-	-	-	-	-	-
CC1(C)C2CCC(C2)C1(C)NC(=O)CN1CCCC1 (configuration not stated)	0	0	0	-	0	0	-	-	-	-	-	-
Cc1nn(Cc2c(F)c(F)c(F)c(F)c2F)c(C)c1NC(=O)c1ccc(COc2ccccc2Cl)o1	0	0	0	-6.4	0	0	0	0	0	0	0.015	0
C=CCn1c(-c2cccc(Cl)c2)n[nH]c1=S	0	0	0	0	0	0	-	-	-	-	-	-
CCOC(=O)c1c(C)[nH]c(C)c1C(=O)CSc1nc2ccccc2c(=O)n1-c1ccc(CC)cc1	0	0	0	4	0	0	0	0.015	0	?	0	?
Cc1cc(C(=O)CCC(=O)N2CCN(S(=O)(=O)c3cccs3)CC2)c(C)s1	0	0	0	-5	0	0	0	0	?	?	0	0
CNC(=O)CSc1nc(N)c2c3c(sc2n1)CCC3	0	0	0	-5.8	0	0	0	0	0	0	0	0
COc1cccc(NC(=O)c2sc3ncn(CC(=O)N4CCN(c5ccccn5)CC4)c(=O)c3c2C)c1	0	0	0	-	0	0	-	-	-	-	-	-
CCCN1CCN(S(=O)(=O)c2ccc3c(c2)OCCO3)CC1	0	0	0	0	0	0	-	-	-	-	-	-
O=C(O)c1ccc(NC(=O)c2ccccc2NC(=O)c2cccc(Br)c2)cc1	0	0	0	-	0	0	-	-	-	-	-	-
CC1(C(=O)N/N=C/c2ccc3c(c2)OCO3)CC1(Br)Br (configuration not stated)	0	0	0	-	0	0	-	-	-	-	-	-
CCn1c(SCC(=O)N(Cc2ccccc2)C2CCS(=O)(=O)C2)nc2ccccc2c1=O (configuration not stated)	0	0	0	-	0	0	0	0.0118	0	0.0112	?	0.0126
O=C1c2ccccc2NC(c2ccc(Cl)cc2Cl)N1Cc1ccccc1 (configuration not stated)	0	0	0	0	0	0	-	-	-	-	-	-
C=C(C)CNC(=S)N=Nc1c(O)[nH]c2ccc([N+](=O)[O-])cc12	0	0	0	14	0	0	0	0.021	0	0.024	0.027	0.014
COc1ccc(CN(CC(=O)NC(C)C)C(=O)CCC(=O)Nc2nccs2)cc1	0	0	0	-	0	0	-	-	-	-	-	-
CCCCCCCCC(=O)NNC(=O)c1c(O)c2ccccc2n(CCC)c1=O	0	0	0	6.3	0	0	0	0.012	0	0.015	0	?
SMILES	MrgX1 allo act	MrgX1 antag	RGS4 inh	Cl transport mod	MrgX1 agonist	RGS4 pot	KCC2 sec1	KCC2 bumet counter	KCC2 sec2	HEK counter1	KCC2 retest ouab	HEK counter2
Brc1ccc(CSc2nnc(-c3ccccn3)n2Cc2ccco2)cc1	0	0	0	-	0	0	0	?	?	0.0045	?	0.0073
CN(C(=O)CSc1nc2cc([N+](=O)[O-])ccc2n1-c1ccc(F)cc1)C1CCS(=O)(=O)C1 (configuration not stated)	0	0	0	4.93	0	0	0	0.0229	0	0.0138	?	0.0115
O=c1c(N2CCOCC2)c(N2CCOCC2)c1=O	0	0	0	0	0	0	-	-	-	-	-	-
COc1ccccc1C(=O)NCCN=C1NS(=O)(=O)c2ccccc21	0	0	0	-	0	0	-	-	-	-	-	-
Cc1cccnc1Nc1nc(-c2ccc(O)cc2)cs1	0	0	0	-	0	0	0	0	0	0	0	?
CCOC(=O)C1=C(Cc2ccc(OC)cc2)C(=O)c2ccccc2C1=O	-	-	-	6.6	-	-	0	0.0082	0	0.011	0	?
Cc1c(CC(=O)O)c(=O)oc2c(C)c(OCc3ccc(F)cc3F)ccc12	0	0	0	-	0	0	-	-	-	-	-	-
O=C(NN1C(=O)/C(=C/c2cc([N+](=O)[O-])ccc2O)SC1=S)c1ccccc1O	0	0	0	-	0	0	-	-	-	-	-	-
Cc1n[nH]c(C)c1S(=O)(=O)N(CC(=O)Nc1ccc2c(c1)OCCO2)c1ccc(C(C)C)cc1	0	0	0	-5.1	0	0	?	?	0	0	0.016	0
O=C(C1CCC1)N1CCc2cc(S(=O)(=O)NC3CCCC3)ccc21	0	0	0	-	0	0	-	-	-	-	-	-
CC1CC(=O)N(CC(=O)Nc2ccc(Br)cc2)c2ccccc2S1(=O)=O (configuration not stated)	0	0	0	-	0	0	-	-	-	-	-	-
